From ChEMBL document CHEMBL1275598, “In vitro activity of ceftaroline against community-associated methicillin-resistant, vancomycin-intermediate, vancomycin-resistant, and daptomycin-nonsusceptible Staphylococcus aureus isolates” (2010)
Converted amounts (≈) assume the structure as drawn.

Tests used:
Type in all cases: functional
Staphylococcus aureus [1] = assay: Antimicrobial activity against vancomycin resistant Staphylococcus aureus VRS-10 expressing SCCmec type 2 element by microdilution method
In short: (§1)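 Broth microdilution per CLSI in cation-adjusted Mueller-Hinton broth. Antibiotic powders were reconstituted per CLSI. The MIC was read visually as the lowest drug concentration with no visible growth. S. aureus ATCC 29213 and E. faecalis ATCC 29212 served as control strains. VISA and VRSA isolates came from the NARSA program.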

Staphylococcus aureus [2] = assay: Antimicrobial activity against community-acquired methicillin-resistant Staphylococcus aureus by microdilution method
In short: (§2)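 MIC by broth microdilution in cation-adjusted Mueller-Hinton broth, following CLSI guidelines; antibiotic powders reconstituted per CLSI. Read visually as the lowest drug concentration well with no visible growth. S. aureus ATCC 29213 and E. faecalis ATCC 29212 served as control strains. CA-MRSA: hospital patients culture-positive within 48 h of admission. DNSSA: patient blood isolates. VISA: obtained from the NARSA program.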

Staphylococcus aureus [3] = assay: Antimicrobial activity against community-acquired methicillin-resistant Staphylococcus aureus assessed as susceptible isolates by microdilution method
In short: (§3)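 MICs by CLSI broth microdilution in cation-adjusted Mueller-Hinton broth, read visually as the lowest concentration with no visible growth. Percentages of susceptible or resistant isolates assigned using CLSI breakpoints. Isolates: CA-MRSA (n = 92, positive within 48 h of admission) and DNSSA (n = 7, blood).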

Staphylococcus aureus [4] = assay: Antimicrobial activity against community-acquired methicillin-resistant Staphylococcus aureus assessed as resistant isolates by microdilution method; in short: as §3
Staphylococcus aureus [5] = assay: Bactericidal activity against vancomycin-resistant Staphylococcus aureus assessed as antibiotic concentration that reduced the number of viable cells by =>99.9% by colony count method
In short: (§4)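 MBC per CLSI following microdilution in cation-adjusted Mueller-Hinton broth. Defined as the concentration giving ≥99.9% reduction in viable cells, judged from colony counts of the growth control well against Pearson rejection-value tables. CA-MRSA isolates were hospital patients' isolates with positive MRSA culture within 48 h of admission.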

Staphylococcus aureus [6] = assay: Bactericidal activity against community-acquired methicillin-resistant Staphylococcus aureus assessed as antibiotic concentration that reduced the number of viable cells by =>99.9% by colony count method; in short: as §4
Staphylococcus aureus [7] = assay: Antimicrobial activity against vancomycin-intermediate Staphylococcus aureus by microdilution method; in short: as §1
Staphylococcus aureus [8] = assay: Antimicrobial activity against vancomycin-intermediate Staphylococcus aureus assessed as susceptible isolates by microdilution method
In short: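 CLSI broth microdilution in cation-adjusted Mueller-Hinton broth. MIC is the lowest concentration well with no visible growth, read by eye. Isolates were classed susceptible from CLSI breakpoints. S. aureus ATCC 29213 and E. faecalis ATCC 29212 were used as MIC control strains.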

Staphylococcus aureus [9] = assay: Antimicrobial activity against vancomycin-intermediate Staphylococcus aureus assessed as resistant isolates by microdilution method
In short: (§5)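 CLSI broth microdilution MICs in cation-adjusted Mueller-Hinton broth, read visually as the lowest concentration with no visible growth. Percent of isolates classed susceptible or resistant was assigned using CLSI breakpoints.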

Staphylococcus aureus [10] = assay: Antimicrobial activity against vancomycin-resistant Staphylococcus aureus assessed as resistant isolates by microdilution method; in short: as §5
Staphylococcus aureus [11] = assay: Bactericidal activity against vancomycin-intermediate Staphylococcus aureus assessed as antibiotic concentration that reduced the number of viable cells by =>99.9% by colony count method
In short: (§6)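 MBC per CLSI guidelines. It was taken as the antibiotic concentration giving ≥99.9% reduction in viable cells, based on colony counts from the growth control well and rejection values from Pearson's tables.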

Staphylococcus aureus [12] = assay: Antimicrobial activity against daptomycin-nonsusceptible Staphylococcus aureus by microdilution method; settings: Staphylococcus aureus; in short: as §2
Staphylococcus aureus [13] = assay: Antimicrobial activity against daptomycin-nonsusceptible Staphylococcus aureus assessed as susceptible isolates by microdilution method; in short: as §3
Staphylococcus aureus [14] = assay: Antimicrobial activity against daptomycin-nonsusceptible Staphylococcus aureus assessed as resistant isolates by microdilution method; in short: as §3
Staphylococcus aureus [15] = assay: Antimicrobial activity against vancomycin-resistant Staphylococcus aureus by microdilution method; in short: as §1
Staphylococcus aureus [16] = assay: Antimicrobial activity against vancomycin-resistant Staphylococcus aureus assessed as susceptible isolates by microdilution method; in short: as §5
Staphylococcus aureus [17] = assay: Bactericidal activity against daptomycin-nonsusceptible Staphylococcus aureus assessed as antibiotic concentration that reduced the number of viable cells by =>99.9% by colony count method; in short: as §6
Staphylococcus aureus [18] = assay: Antimicrobial activity against vancomycin intermediate Staphylococcus aureus NRS-3 expressing SCCmec type 2 element by microdilution method; in short: as §2
Staphylococcus aureus [19] = assay: Antimicrobial activity against vancomycin intermediate Staphylococcus aureus NRS-17 expressing SCCmec type 2 element by microdilution method; in short: as §2
Staphylococcus aureus [20] = assay: Antimicrobial activity against vancomycin intermediate Staphylococcus aureus NRS-118 expressing SCCmec type 1 element by microdilution method; in short: as §2
Staphylococcus aureus [21] = assay: Antimicrobial activity against vancomycin intermediate Staphylococcus aureus NRS-402 expressing SCCmec type 2 element by microdilution method; in short: as §2
Staphylococcus aureus [22] = assay: Antimicrobial activity against vancomycin intermediate Staphylococcus aureus NRS-404 expressing SCCmec type 2 element by microdilution method; in short: as §2
Staphylococcus aureus [23] = assay: Antimicrobial activity against vancomycin resistant Staphylococcus aureus VRS-1 expressing SCCmec type 2 element by microdilution method; in short: as §1
Staphylococcus aureus [24] = assay: Antimicrobial activity against vancomycin resistant Staphylococcus aureus VRS-2 expressing SCCmec type 2 element by microdilution method; in short: as §1
Staphylococcus aureus [25] = assay: Antimicrobial activity against vancomycin resistant Staphylococcus aureus VRS-3 expressing SCCmec type 4 element by microdilution method; in short: as §1
Staphylococcus aureus [26] = assay: Antimicrobial activity against vancomycin resistant Staphylococcus aureus VRS-4 expressing SCCmec type 4 element by microdilution method; in short: as §1
Staphylococcus aureus [27] = assay: Antimicrobial activity against vancomycin resistant Staphylococcus aureus VRS-5 expressing SCCmec type 2 element by microdilution method; in short: as §1
Staphylococcus aureus [28] = assay: Antimicrobial activity against vancomycin resistant Staphylococcus aureus VRS-6 expressing SCCmec type 2 element by microdilution method; in short: as §1
Staphylococcus aureus [29] = assay: Antimicrobial activity against vancomycin resistant Staphylococcus aureus VRS-7 expressing SCCmec element by microdilution method; in short: as §1
Staphylococcus aureus [30] = assay: Antimicrobial activity against vancomycin resistant Staphylococcus aureus VRS-8 expressing SCCmec element by microdilution method; in short: as §1
Staphylococcus aureus [31] = assay: Antimicrobial activity against vancomycin resistant Staphylococcus aureus VRS-9 expressing SCCmec type 2 element by microdilution method; in short: as §1

## CN[C@H](CC(C)C)C(=O)N[C@H]1C(=O)N[C@@H](CC(N)=O)C(=O)N[C@H]2C(=O)N[C@H]3C(=O)N[C@H](C(=O)N[C@H](C(=O)O)c4cc(O)cc(O)c4-c4cc3ccc4O)[C@H](O)c3ccc(c(Cl)c3)Oc3cc2cc(c3O[C@@H]2O[C@H](CO)[C@@H](O)[C@H](O)[C@H]2O[C@H]2C[C@](C)(N)[C@H](O)[C@H](C)O2)Oc2ccc(cc2Cl)[C@H]1O [VANCOMYCIN]
Staphylococcus aureus [1]
  MIC: > 64 µg/mL
Staphylococcus aureus [2]
  MIC50: 1 µg/mL (≈ 0.69 µM)
  MIC90: 1 µg/mL (≈ 0.69 µM)
Staphylococcus aureus [3]
  Activity: 100%
Staphylococcus aureus [4]
  Activity: 0%
Staphylococcus aureus [5]
  MBC50: >64 µg/mL
  MBC90: >64 µg/mL
Staphylococcus aureus [5]; Staphylococcus aureus
  MBC: > 64 µg/mL
Staphylococcus aureus [6]
  MBC50: 1 µg/mL (≈ 0.69 µM)
  MBC90: 1 µg/mL (≈ 0.69 µM)
Staphylococcus aureus [6]; Staphylococcus aureus
  MBC: 0.5 µg/mL (≈ 0.345 µM)
Staphylococcus aureus [7]
  MIC50: 4 µg/mL (≈ 2.76 µM)
  MIC90: 8 µg/mL (≈ 5.52 µM)
Staphylococcus aureus [8]
  Activity: 13%
Staphylococcus aureus [9]
  Activity: 0%
Staphylococcus aureus [10]
  Activity: 100%
Staphylococcus aureus [11]
  MBC50: 4 µg/mL (≈ 2.76 µM)
  MBC90: 8 µg/mL (≈ 5.52 µM)
Staphylococcus aureus [11]; Staphylococcus aureus
  MBC: 1 µg/mL (≈ 0.69 µM)
Staphylococcus aureus [12]
  MIC50: 2 µg/mL (≈ 1.38 µM)
Staphylococcus aureus [13]
  Activity: 100%
Staphylococcus aureus [14]
  Activity: 0%
Staphylococcus aureus [15]
  MIC50: > 64 µg/mL
  MIC90: > 64 µg/mL
Staphylococcus aureus [16]
  Activity: 0%
Staphylococcus aureus [17]
  MBC50: 2 µg/mL (≈ 1.38 µM)
Staphylococcus aureus [17]; Staphylococcus aureus, read-out: MBC
  MBC: 2 µg/mL (≈ 1.38 µM)
Staphylococcus aureus [18]
  MIC: 8 µg/mL (≈ 5.52 µM)
Staphylococcus aureus [19]
  MIC: 8 µg/mL (≈ 5.52 µM)
Staphylococcus aureus [20]
  MIC: 8 µg/mL (≈ 5.52 µM)
Staphylococcus aureus [21]
  MIC: 8 µg/mL (≈ 5.52 µM)
Staphylococcus aureus [22]
  MIC: 8 µg/mL (≈ 5.52 µM)
Staphylococcus aureus [23]
  MIC: > 64 µg/mL
Staphylococcus aureus [24]
  MIC: 32 µg/mL (≈ 22.1 µM)
Staphylococcus aureus [25]
  MIC: 32 µg/mL (≈ 22.1 µM)
Staphylococcus aureus [26]
  MIC: > 64 µg/mL
Staphylococcus aureus [27]
  MIC: > 64 µg/mL
Staphylococcus aureus [28]
  MIC: > 64 µg/mL
Staphylococcus aureus [29]
  MIC: > 64 µg/mL
Staphylococcus aureus [30]
  MIC: > 64 µg/mL
Staphylococcus aureus [31]
  MIC: > 64 µg/mL
